Results reported in publication PMC11522000 (Nature Microbiology, 2024).
In brackets after ≈: the same amount, converted by molar mass.

Experiments:
[1] = Cytotoxicity assay; format: cell-based, human; settings: human, HepG2 cells (ATCC CRL-10741), HepG2 CC50, 96 h
[2] = Plasma stability; format: in vitro ADME; settings: mouse
Procedure, shortened: (§1)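 Test compound was added to plasma and incubated at 37 °C in a shaking water bath, with samples taken at sequential timepoints. Samples were quenched with ice-cold acetonitrile and analysed by LC-MS/MS, and half-life was calculated from the depletion rate.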

[3] = High-throughput equilibrium solubility; format: physicochemical; settings: thermodynamic from solid
Procedure, shortened: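 Equilibrium solubility was measured by a miniaturized shake-flask method with HPLC quantification.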

[4] = system: P-glycoprotein (MDR1); experiment: MDCK MDR1 permeability and efflux; format: in vitro ADME; settings: dog
[5] = Plasma stability; format: in vitro ADME; settings: human
Procedure, shortened: as §1

[6] = biological target: HsPI(4)K (Homo sapiens, UniProt Q9UBF8); experiment: PI; format: biochemical; settings: HsPI(4)K IC50, 3 μM ATP
Chain of HsPI(4)K (Q9UBF8 523-816 limits assumed): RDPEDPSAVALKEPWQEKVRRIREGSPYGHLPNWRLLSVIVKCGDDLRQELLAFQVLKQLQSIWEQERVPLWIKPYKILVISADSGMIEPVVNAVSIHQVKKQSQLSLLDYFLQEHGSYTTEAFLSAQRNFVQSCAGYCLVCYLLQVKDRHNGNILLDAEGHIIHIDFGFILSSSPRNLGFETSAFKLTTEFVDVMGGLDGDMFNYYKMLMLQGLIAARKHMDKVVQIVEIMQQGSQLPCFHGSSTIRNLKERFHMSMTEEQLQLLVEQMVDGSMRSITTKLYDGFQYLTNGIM

[7] = Stability in intestinal S9 fraction; format: in vitro ADME; settings: mouse
Procedure, shortened: (§2)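 Test compound added to intestinal S9 fraction of each species to start the reaction. Incubated in a shaking water bath at 37 °C, with samples taken at sequential timepoints. Samples quenched with ice-cold acetonitrile and analysed by LC-MS/MS. Half-life calculated from the rate of parent compound depletion.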

[8] = system: C. parvum; experiment: Mouse efficacy study; format: in vivo, C57BL/6 IFN-γ-knockout mice; settings: oral 10 mg kg^−1, 5 days; nitazoxanide 100 mg kg^−1
[9] = biological target: T1, CpPI(4)K (Cryptosporidium parvum, UniProt Q5CVD3); experiment: PI; format: biochemical, C. parvum
T1 sequence (Q5CVD3 1-1114): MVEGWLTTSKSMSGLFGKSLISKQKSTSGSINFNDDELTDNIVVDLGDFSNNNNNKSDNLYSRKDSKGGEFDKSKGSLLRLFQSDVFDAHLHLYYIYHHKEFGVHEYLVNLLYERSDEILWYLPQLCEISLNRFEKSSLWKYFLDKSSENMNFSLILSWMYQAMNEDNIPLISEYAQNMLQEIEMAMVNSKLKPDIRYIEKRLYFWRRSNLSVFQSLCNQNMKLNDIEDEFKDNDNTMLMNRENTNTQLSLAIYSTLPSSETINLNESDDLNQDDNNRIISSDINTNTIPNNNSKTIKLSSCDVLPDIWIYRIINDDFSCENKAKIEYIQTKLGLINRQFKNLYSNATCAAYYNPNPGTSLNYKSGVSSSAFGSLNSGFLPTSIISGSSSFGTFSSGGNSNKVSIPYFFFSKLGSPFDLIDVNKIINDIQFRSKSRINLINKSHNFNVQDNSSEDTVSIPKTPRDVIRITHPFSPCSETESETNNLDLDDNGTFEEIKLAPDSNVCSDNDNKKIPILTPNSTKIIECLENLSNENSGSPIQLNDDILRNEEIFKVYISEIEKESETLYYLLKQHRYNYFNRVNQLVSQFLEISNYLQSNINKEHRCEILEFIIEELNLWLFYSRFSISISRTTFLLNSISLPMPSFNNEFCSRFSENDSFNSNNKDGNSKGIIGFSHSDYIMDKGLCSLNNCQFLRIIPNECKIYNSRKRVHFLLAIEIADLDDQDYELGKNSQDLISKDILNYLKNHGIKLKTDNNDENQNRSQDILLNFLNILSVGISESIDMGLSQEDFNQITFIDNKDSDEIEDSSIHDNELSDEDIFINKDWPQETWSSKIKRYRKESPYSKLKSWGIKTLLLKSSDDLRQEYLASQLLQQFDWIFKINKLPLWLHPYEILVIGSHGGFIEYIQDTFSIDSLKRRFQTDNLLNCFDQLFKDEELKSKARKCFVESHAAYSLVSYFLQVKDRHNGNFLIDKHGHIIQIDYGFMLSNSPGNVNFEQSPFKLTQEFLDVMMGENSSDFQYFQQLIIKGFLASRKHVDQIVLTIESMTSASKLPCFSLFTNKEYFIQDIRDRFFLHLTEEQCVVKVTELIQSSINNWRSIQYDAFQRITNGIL
Procedure, shortened: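 Enzyme was pre-incubated with compound for 5 min at room temperature. The reaction was started with substrate mix at twice final strength (PI, ATP, Tris-HCl pH 7.5, DTT, 0.05% Triton X-100, MnCl2) and run 50 min at room temperature. ADP was measured by ADP-Glo luminescence. IC50s came from in-plate duplicate 10-point 3-fold dilutions, with DMSO and reference-inhibitor controls. The C. parvum enzymes (wild type and mutants) were full-length proteins expressed from baculovirus in Sf21 cells.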

[10] = Hepatocytes metabolic stability; format: in vitro ADME; settings: mouse; for half-life: hepatocytes
Procedure, shortened: (§3)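 Test compound was incubated with liver microsomes or hepatocytes of each species, and parent depletion was quantified by LC-MS/MS. From this, in vitro half-life and intrinsic clearance were derived, along with predicted metabolic clearance and hepatic extraction ratio.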

[11] = Stability in intestinal S9 fraction; format: in vitro ADME; settings: human
Procedure, shortened: as §2

[12] = Systemic exposure in the mouse efficacy studies; format: in vivo; settings: mouse efficacy study, 10 mg kg^−1 oral
[13] = 2 weeks GLP dog toxicology study with toxicokinetics; format: in vivo; settings: both, beagle, dog, plasma, po, 1000 mg/kg/day, EDI048 1000 mg/kg/day; for AUC(0-t): AUC0-8, dog
[14] = 2 weeks GLP rat toxicology study with toxicokinetics; format: in vivo; settings: both, Wistar, plasma, po, 1000 mg/kg/day, EDI048 1000 mg/kg/day; for AUC(0-t): AUC0-8, rat
Procedure, shortened: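 Male and female Wistar rats were about 7–8 weeks old at receipt and 9–10 weeks old at the start of dosing. They were dosed for 2 weeks at 50, 250 and 1000 mg/kg/day, with toxicokinetic plasma sampling.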

[15] = Hepatocytes metabolic stability; format: in vitro ADME; settings: human
Procedure, shortened: as §3

[16] = In vivo pharmacokinetic analysis; parameters: species or system mouse; settings: male, C57BL/6, mouse, plasma
Procedure, shortened: (§4)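 Animals were male C57BL/6 mice (8–10 weeks), Wistar rats (8–10 weeks) and beagle dogs (12–14 weeks). Each received oral and i.v. doses, with plasma sampling for PK parameters.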

[17] = In vivo pharmacokinetic analysis; settings: male, Beagle, dog, plasma
Procedure, shortened: as §4

| SMILES | CC50 at 96 h [1] [nM] | half-life [2] [h] | solubility ([3]; FaSSIF) [µM] | solubility ([3]; pH 6.8, aqueous buffer) [µM] | Papp A→B ([4]; MDCK-MDR1) [×10⁻⁶ cm/s] | Papp B→A ([4]; MDCK-MDR1) [×10⁻⁶ cm/s] | efflux ratio ([4]; MDCK-MDR1) | half-life [5] [h] | IC50 [6] [nM] | half-life [7] [h] | efficacy in the mouse model [8] | IC50 ([9]; CpPI(4)K IC50, 3 μM ATP) [nM] | IC50 ([9]; CpPI(4)K IC50, running text) [nM] | Hepatocytes ER [10] [%] | half-life [10] [h] | half-life [11] [h] | AUC(0-t) ([13]; day 1) [ng·h/mL] | AUC(0-t) ([13]; day 14) [ng·h/mL] | Cmax ([13]; day 14) [ng/mL] | Tmax ([13]; day 1) [h] | further results |
| --- | --- | --- | --- | --- | --- | --- | --- | --- | --- | --- | --- | --- | --- | --- | --- | --- | --- | --- | --- | --- | --- |
| CNC(=O)c1ccc(-c2cnn3ccc(C(=O)N(CC(=O)O)c4ccc(Cl)cc4)cc23)cc1 [Compound 2, N-(4-chlorophenyl)-N-(3-(4-(methylcarbamoyl)phenyl)pyrazolo[1,5-a]pyridine-5-carbonyl)glycine] | > 100000 | > 2 | 1000 (≈ 463 µg/mL) | 708 (≈ 328 µg/mL) | 0.89 | 1.65 | 1.85 | > 2 | 135 ± 33 | > 4 | not efficacious in vivo | 2 | 2 to 7 | 52 | 0.597 |  |  |  |  |  |  |
| CNC(=O)c1ccc(-c2cnn3ccc(C(=O)N(CCC(=O)OCC(=O)N(C)C)c4ccc(Cl)cc4)cc23)cc1 [Compound 3, 2-(dimethylamino)-2-oxoethyl 3-(N-(4-chlorophenyl)-3-(4-(methylcarbamoyl)phenyl)pyrazolo[1,5-a]pyridine-5-carboxamido)propanoate] | 38200 |  | 355 (≈ 200 µg/mL) | 11 (≈ 6.18 µg/mL) |  |  |  |  | 1030 ± 485 | 0.153 | inactive in vitro and in vivo | 5 |  | 93 | < 0.0467 | 0.75 |  |  |  |  | AUC (time 0 to last timepoint) [12]: <LLOQ^f; Cmax [12]: <LLOQ^f |
| COC(=O)c1cc(N(C)C(=O)c2ccn3ncc(-c4ccc(C(=O)O)cc4)c3c2)ccc1Cl [Compound 7, 4-(5-((4-chloro-3-(methoxycarbonyl)phenyl)(methyl)carbamoyl)pyrazolo[1,5-a]pyridin-3-yl)benzoic acid] | > 100000 |  |  |  |  |  |  |  | 11300 |  |  | 76 |  |  |  |  | 642 | 1180 | 224 | 1.6 | Tmax ([13]; day 14): 2.2 h; AUC(0-t) ([14]; day 14): 0.221 ng·h/mL; Cmax ([14]; day 14): 0.046 ng/mL; Tmax ([14]; day 1): 3 h; Tmax ([14]; day 14): 1 h |
| CNC(=O)c1ccc(-c2cnn3ccc(C(=O)N(C)c4ccc(Cl)c(C(=O)O)c4)cc23)cc1 [Compound 6, 2-chloro-5-(N-methyl-3-(4-(methylcarbamoyl)phenyl)pyrazolo[1,5-a]pyridine-5-carboxamido)benzoic acid] | > 100000 |  |  |  | 0.56 |  | 1.86 |  | 484 ± 119 | > 4 |  | 31 ± 24 |  | 18 | > 2.92 |  | 205 | 301 | 72.8 | 1.2 | Tmax ([13]; day 14): 1.15 h; Hepatocytes ER [15]: 33%; half-life ([15]; hepatocytes): > 2.92 h; solubility ([3]; pH 6.8, aqueous buffer, Solubility pH 6.8, pH 6.8): > 1000 µM; AUC ([16]; iv, 1 mg/kg): 1.19 µM·h; AUC ([16]; po, 10 mg/kg): 0.092 µM·h; Cmax ([16]; po, 10 mg/kg): 33.4 nM; Papp B→A ([4]; MDCK-MDR1, Permeability B–A, MDCK MDR1, basolateral to apical): 1.04 ×10⁻⁶ cm/s; AUC ([17]; iv, 0.1 mg/kg): 0.0319 µM·h; AUC ([17]; po, 0.3 mg/kg): 0.0047 µM·h; Cmax ([17]; po, 0.3 mg/kg): 2 nM; AUC(0-t) ([14]; day 1): 886 ng·h/mL; AUC(0-t) ([14]; day 14): 1430 ng·h/mL; Cmax ([14]; day 14): 242 ng/mL; Tmax ([14]; day 1): 1 h; Tmax ([14]; day 14): 3 h |
| COC(=O)c1cc(Cl)ccc1N(C)C(=O)c1ccn2ncc(-c3ccc(C(N)=O)cc3)c2c1 [Compound 5, methyl 2-(3-(4-carbamoylphenyl)-N-methylpyrazolo[1,5-a]pyridine-5-carboxamido)-5-chlorobenzoate] | > 100000 | > 2 | 147 (≈ 68 µg/mL) | 110 (≈ 50.9 µg/mL) | 2.55 | 15.7 | 6.15 | > 2 | 203 ± 47 | 1 |  | 5 ± 2 |  | 91 | 0.0667 | 1.77 |  |  |  |  |  |
| CCOC(=O)CN(C(=O)c1ccn2ncc(-c3ccc(C(=O)NC)cc3)c2c1)c1ccc(Cl)cc1 [Compound 1, ethyl N-(4-chlorophenyl)-N-(3-(4-(methylcarbamoyl)phenyl)pyrazolo[1,5-a]pyridine-5-carbonyl)glycinate] | 14700 | 0.227 | 86 (≈ 42.2 µg/mL) | 31 (≈ 15.2 µg/mL) | 7.89 | 7.4 | 0.94 | > 2 | 1140 ± 296 | 2 | highly efficacious | 7 ± 2 | 2 to 7 | 74 | 0.223 | 2 |  |  |  |  |  |
